This note sets out measurements from ChEMBL document CHEMBL1143802, “Synthesis and biological evaluation of some 6-substituted purines” (Eur J Med Chem, 2007).

In one assay the test system is Leishmania amazonensis. The assay is described as follows: Antileishmanial activity against Leishmania amazonensis MHOM/Br/75/Josefa promastigotes by MTT colorimetric method. The format is functional, organism-based. An outline of the steps: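 Log-phase promastigotes grown at 24 °C in Warren's medium (brain heart infusion with hemin and folic acid) plus 10% fetal bovine serum. Seeded at 2 million cells/mL and preincubated 1 h at 24 °C. Compounds added in water or DMSO (up to 1% v/v), each concentration in triplicate. Incubated three days, viability read by MTT, and IC50 taken as 50% growth inhibition.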
On the technique in general: Tetrazolium assays rely on reduction of a dye to a coloured formazan, in cell work by metabolically active cells.

In a further assay the test system is Leishmania chagasi. Kind of assay: Antileishmanial activity against Leishmania chagasi MHOM/Br/74/PP75 promastigotes by MTT colorimetric method. The format is functional, organism-based. An outline of the steps: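 Log-phase promastigotes kept at 24 °C in Medium 199 plus 10% fetal bovine serum. Seeded at 3 million cells/mL and held 1 h at 24 °C before compound addition in water or DMSO (up to 1% v/v). Each concentration run in triplicate over a three-day incubation. Viability measured by MTT; IC50 is the concentration giving 50% growth inhibition.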

What is called IC50 is the concentration that gives 50% inhibition. Low values mean greater potency, high ones weaker potency.

With `c1nc(SCCCNC2CCCCC2)c2nc[nH]c2n1`, the IC50 with Leishmania amazonensis and in the assay on Leishmania chagasi was above 227 µM each time.
Regarding `NCCSCCCSc1ncnc2[nH]cnc12`, the IC50 in the assay on Leishmania amazonensis is 50 µM; with Leishmania chagasi it was above 227 µM.
As to `O=C(O)CSc1ncnc2[nH]cnc12`, the IC50 in the assay with Leishmania amazonensis is 39 µM; in the assay with Leishmania chagasi it was above 227 µM.
The corresponding values for `O=C1c2ccccc2C(=O)N1CCCCSc1ncnc2[nH]cnc12` are above 227 µM and above 227 µM.
With `ClCCCSc1ncnc2[nH]cnc12`, the IC50 in the assay with Leishmania amazonensis was 50 µM; in the assay on Leishmania chagasi, above 227 µM.
Take `CO[C@@H]1O[C@H](CSc2ncnc3[nH]cnc23)[C@H]2OC(C)(C)O[C@@H]12`: the IC50 in the assay with Leishmania amazonensis and in the assay on Leishmania chagasi was above 227 µM in each case.
As to `NCCNCCCSc1ncnc2[nH]cnc12`, the IC50 with Leishmania amazonensis and in the assay with Leishmania chagasi was above 227 µM in each case.
`CC1(C)O[C@H]2[C@@H](O1)[C@@H](CSc1ncnc3[nH]cnc13)O[C@@H]1OC(C)(C)O[C@@H]12`: the IC50 in the assay with Leishmania amazonensis and in the assay with Leishmania chagasi was above 227 µM throughout.
Turning to `CO[C@@H]1O[C@H](CSc2ncnc3[nH]cnc23)[C@@H](O)[C@H]1O`, the results for the IC50 in the assay on Leishmania amazonensis and in the assay with Leishmania chagasi were 29 µM and above 227 µM, respectively.
`CCOC(=O)CSc1ncnc2[nH]cnc12`: the IC50 in the assay with Leishmania amazonensis and in the assay on Leishmania chagasi was above 227 µM in each case.
Take `CC1(C)O[C@H]2[C@H]3OC(C)(C)O[C@]3(CSc3ncnc4[nH]cnc34)OC[C@H]2O1`: the IC50 in the assay on Leishmania amazonensis and in the assay with Leishmania chagasi was above 227 µM throughout.
`C[C@@H]1[C@H](O)[C@@H](C)/C=C/C=C/C=C/C=C/C=C/C=C/C=C/[C@H](O[C@@H]2O[C@H](C)[C@@H](O)[C@H](N)[C@@H]2O)C[C@@H]2O[C@](O)(C[C@@H](O)C[C@@H](O)[C@H](O)CC[C@@H](O)C[C@@H](O)CC(=O)O[C@H]1C)C[C@H](O)[C@H]2C(=O)O` [AMPHOTERICIN B]: the IC50 worked out at 0.9 µM in the assay with Leishmania amazonensis and 1.9 µM with Leishmania chagasi.
The corresponding values for `Sc1ncnc2nc[nH]c12` [MERCAPTOPURINE ANHYDROUS] are above 227 µM and above 227 µM.
